Inconclusive results are not listed. Activity calls are given as the source filed them.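 How the source made its calls, unless noted: active means viability increase at or above a cutoff of the median across tested compounds plus 3 SD (cut at about 8.5% in these data, passing the limit was not always enough); inconclusive means some gains above the cutoff, reason not given; inactive means the rest.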
Columns and labels:
[1] = OD615 S. cerevisiae growth inhibition, permissive medium, pilot counter-assay, permissive growth control for S. cerevisiae lifespan shortening project (AID 705;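 active means growth inhibition above 25% in both replicates, a cutoff set 3 SD above the mean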); conditions: OD615, 24 h, at 10 µM, hits give high values
In short: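 assay system = Saccharomyces cerevisiae strain carrying genetically modified DeaD replicative-lifespan system | medium = SC raffinose/galactose permissive medium | dosing = 10 µM single dose, 0.25% DMSO | schedule = 24 h compound exposure at 30 °C after 4 h pre-growth | measured by = OD at 615 nm | read-out basis = growth inhibition from lowered OD615 after 24 h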

[2] = Restrictive medium S. cerevisiae growth inhibition, OD615, pilot screen of yeast lifespan reduction project, restrictive growth control (AID 706;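 active means growth inhibition above a set limit, 3 SD over mean compound inhibition, in both replicates, cut at about 43% in these data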;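 further: modified DeaD lifespan yeast strain shifted to restrictive glucose medium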); conditions: OD615, 48 h, at 10 µM, hits give high values
In short: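 Buffer or medium: CSMM-D glucose medium. Material: genetically modified Saccharomyces cerevisiae, DeaD replicative lifespan assay strain. Times: 48 h compound exposure at 30 °C. Measured by: optical density at 615 nm.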

[3] = viability gain of MRP-1-high H69AR cells under doxorubicin, pilot screen, MRP-1 activator project, CellTiter-Glo, duplicate (AID 807); conditions: H69AR viability with doxorubicin, CellTiter-Glo luminescence; at 10 µM; hits give high values;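 further: compound pretreatment 18-22 h then 72 h combined with doxorubicin; 0% = doxorubicin alone and 100% = vehicle without doxorubicin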
[4] = growth suppression of beta-catenin knockout HCT116, pilot screen, human colon tumor cells (AID 823;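 active means cell viability at or below a set limit in both duplicate runs, the limit being the all-compound median minus 4 SD, cut at about 23% in these data, passing the limit was not always enough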;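 further: 0% = wells killed by 20 µM Hyamine and 100% = untreated DMSO cell wells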); conditions: CellTiter-Glo, 60 h, at 10 µM, hits give low values
[5] = growth suppression of PTEN-deleted HCT116, pilot screen, cell-based, HCT116 clonal line, CellTiter-Glo (AID 824;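 active means viability at or below 27.92% in each of two runs, the all-compound median minus 4 SD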;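 further: 0% = 20 µM Hyamine control and 100% = vehicle cell control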); conditions: 60 h, at 10 µM, hits give low values
[6] = inhibitors of the yeast RAM network, pilot screen, dse1pr::URA3 reporter, 5-FOA selection (AID 869;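 active means inhibition over a set limit, the all-compound mean plus 3 SD, in both replicate runs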;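 further: 0% = DMSO wells with no growth and 100% = 10 µM 1-NA-PP1 with full growth; RAM network block rescues cells from 5-FOA so hits raise OD615 growth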); conditions: S. cerevisiae dse1pr::URA3 5-FOA growth, OD615, 2 d; at 10 µM; hits give high values; strain carries analog-sensitive mutant Cbk1 kinase
[7] = RAM signaling pathway blockade in yeast – S. cerevisiae, Pdr1DBD-CYC8 efflux-inhibited sensitized strain, primary screen (AID 1298;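 active means RAM network inhibition above 8.4% in each of two replicates, 3 SD over the compound average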;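 further: 0% = DMSO untreated cells without growth and 100% = 10 µM 1-NA-PP1 full growth; higher means more yeast growth rescued from 5-FOA killing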); conditions: S. cerevisiae cbk1-as DSE1-URA3 strain, 5-FOA growth OD615, 2 d; at 50 µM; hits give high values

CN(C)c1cc(-c2ccccc2)nc(N)n1
inactive: growth inhibition [1] -13.3% | growth inhibition [2] -15.5% | viability increase [3] -6.2% | viability [4] 64.2% | viability [5] 55.8% | inhibition [6] 2.73% | RAM network inhibition [7] 0.09%

CCOC(=O)C1CCCN(C(=O)CN(c2ccc(OC)cc2)S(=O)(=O)c2c(C)noc2C)C1 (stereo not given)
inactive: growth inhibition [1] -7.31% | growth inhibition [2] -7.06% | viability increase [3] -2.84% | viability [4] 102% | viability [5] 93.8% | inhibition [6] 1.58% | RAM network inhibition [7] 1.13%

CCCCn1c(CN2CCN(C(=O)c3ccco3)CC2)nc2c1c(=O)n(C)c(=O)n2C
inactive: growth inhibition [1] -3.45% | growth inhibition [2] -7.47% | viability increase [3] -4.33% | viability [4] 101% | viability [5] 98% | inhibition [6] 0.905% | RAM network inhibition [7] 2.15%

Cn1c(NC(=O)CC2CCCCC2)cc(=O)n(C)c1=O
inactive: growth inhibition [1] -14% | growth inhibition [2] -21.6% | viability increase [3] -0.04% | viability [4] 93.3% | viability [5] 87% | inhibition [6] 0.43% | RAM network inhibition [7] -0.37%

O=C(CSc1nnc2scc(-c3ccccc3)n12)c1ccc2c(c1)OCCO2
inactive: growth inhibition [1] 1.86% | growth inhibition [2] 0.4% | viability increase [3] -2.27% | viability [4] 99.5% | viability [5] 93.1% | inhibition [6] 3.66% | RAM network inhibition [7] 7.73%

Cc1cc(C)c2c(n1)nn1c(C)c(CCC(=O)NCc3ccco3)c(C)nc21
inactive: growth inhibition [1] 3.4% | growth inhibition [2] 1.73% | viability increase [3] -4.82% | viability [4] 89.8% | viability [5] 94.8% | inhibition [6] 0.545% | RAM network inhibition [7] 2.09%

Cc1[nH]nc2c1/C(=N\O)CC(C)(C)C2
inactive: growth inhibition [1] 12.7% | growth inhibition [2] -8.1% | viability increase [3] -2% | viability [4] 94.2% | viability [5] 98.1% | inhibition [6] 1.48% | RAM network inhibition [7] -1.33%

c1ccc(CNn2c(N3CCOCC3)nc3ccccc32)cc1
inactive: growth inhibition [1] -14.9% | growth inhibition [2] -10.9% | viability increase [3] -3.02% | viability [4] 93% | viability [5] 93.2% | inhibition [6] 0.5% | RAM network inhibition [7] 4.26%

CCOC(=O)N1CCC(c2cc(=O)n3[nH]c(-c4ccccc4)cc3n2)CC1
inactive: growth inhibition [1] 2.9% | growth inhibition [2] -2.34% | viability increase [3] -1.16% | viability [4] 102% | viability [5] 95.3% | inhibition [6] 3.11% | RAM network inhibition [7] 9.15%

CCOc1ccc(NC(=O)CCS(=O)(=O)c2cccc3nsnc23)cc1
inactive: growth inhibition [1] -1.9% | growth inhibition [2] -3.6% | viability increase [3] -3.08% | viability [4] 101% | viability [5] 93.7% | inhibition [6] 1.31% | RAM network inhibition [7] 2.36%

CC(=O)Nc1ccc(S(=O)(=O)Nc2nc(C)cc(-n3nc(C)cc3C)n2)cc1
inactive: growth inhibition [1] -8.39% | growth inhibition [2] -6.55% | viability increase [3] -1.84% | viability [4] 102% | viability [5] 102% | inhibition [6] 1.25% | RAM network inhibition [7] 2.89%

COc1ccccc1CNc1ncnc2c1cnn2-c1ccccc1
inactive: growth inhibition [1] -13.5% | growth inhibition [2] -7.05% | viability increase [3] -4.76% | viability [4] 74.2% | viability [5] 79% | inhibition [6] 0.575% | RAM network inhibition [7] 0.57%

O=C(NO)c1ccc(C(=O)N(C2CCCCC2)C2CCCCC2)cc1
inactive: growth inhibition [1] -0.05% | growth inhibition [2] 5.84% | viability increase [3] -5.78% | viability [5] 36.1% | inhibition [6] 0.64% | RAM network inhibition [7] -1.08%
active: viability [4] 17.2%

C=CCNc1nc2c(c(=O)n(C)c(=O)n2C)n1CC
inactive: growth inhibition [1] 1.76% | growth inhibition [2] 3.36% | viability increase [3] -2.38% | viability [4] 107% | viability [5] 99.1% | inhibition [6] 2.24% | RAM network inhibition [7] 3.73%

COC(=O)c1ccc(C2C(C(=O)Nc3ccc(C)cc3C)=C(C)Nc3ncnn32)cc1 (stereo not given)
inactive: growth inhibition [1] 2.06% | growth inhibition [2] 9.76% | viability increase [3] -2.32% | viability [4] 97.2% | viability [5] 92.9% | inhibition [6] 2.46% | RAM network inhibition [7] 8.36%

COc1ccc(-n2nc(C(=O)N3CCC(C#N)CC3)c3c4ccccc4n(C)c3c2=O)cc1
inactive: growth inhibition [1] -14.9% | growth inhibition [2] -27% | viability increase [3] -4.6% | viability [4] 92.2% | viability [5] 88.9% | inhibition [6] 1.95% | RAM network inhibition [7] 7.49%

COc1ccc(S(=O)(=O)N2CCC(C(=O)N3CCc4ccccc4C3)CC2)cc1
inactive: growth inhibition [1] 11.1% | growth inhibition [2] -10.1% | viability increase [3] -5.43% | viability [4] 93.5% | viability [5] 85% | inhibition [6] 0.13% | RAM network inhibition [7] 2.53%

CCN1CCN(CC(=O)Nc2ccc(C)cc2C)C(=O)C1=O
inactive: growth inhibition [1] 2.74% | growth inhibition [2] -6.08% | viability increase [3] -0.23% | viability [4] 98% | viability [5] 97% | inhibition [6] 1.74% | RAM network inhibition [7] -0.71%

c1ccc(CSc2nnc(-c3ccco3)n2Cc2ccco2)cc1
inactive: growth inhibition [1] -5.04% | growth inhibition [2] 0.405% | viability increase [3] -3.83% | viability [4] 88.6% | viability [5] 87.4% | inhibition [6] 1.85% | RAM network inhibition [7] 3.53%

CC1(C)CC(=O)N(CC(=O)N2CCN(c3ncccn3)CC2)c2ccccc2S1(=O)=O
inactive: growth inhibition [1] -6.82% | growth inhibition [2] -9.5% | viability increase [3] 0.27% | viability [4] 102% | viability [5] 91.8% | inhibition [6] 0.48% | RAM network inhibition [7] -0.32%

Cc1cccc(NC(=O)c2ccc(S(=O)(=O)N3CCCCC3)cc2)n1
inactive: growth inhibition [1] -8.26% | growth inhibition [2] -4% | viability increase [3] 1.43% | viability [4] 94.5% | viability [5] 87% | inhibition [6] -0.09% | RAM network inhibition [7] 0.16%

COc1ccc(OC)c(CCNC(=O)CN2C(=O)CC(C)(C)S(=O)(=O)c3ccccc32)c1
inactive: growth inhibition [1] -4.35% | growth inhibition [2] -14.1% | viability increase [3] -2.6% | viability [4] 101% | viability [5] 92.3% | inhibition [6] -0.045% | RAM network inhibition [7] 2.76%

COC(=O)c1nc(NC(=O)C(C)(C)C)n[nH]1
inactive: growth inhibition [1] -9.88% | growth inhibition [2] -18.8% | viability increase [3] -3.77% | viability [4] 92.7% | viability [5] 89.8% | inhibition [6] 2.06% | RAM network inhibition [7] 0.47%

Cn1c(Cn2c(=O)sc3ccccc32)nnc1SCC(=O)N1CCN(c2ccccc2)CC1
inactive: growth inhibition [1] 0.845% | growth inhibition [2] 24.3% | viability increase [3] -0.95% | viability [4] 100% | viability [5] 96.6% | inhibition [6] 0.04% | RAM network inhibition [7] 3.66%

CSC1=N/C(=C\c2ccc(C)o2)C(=O)S1
inactive: growth inhibition [1] -2.35% | growth inhibition [2] 1.15% | viability increase [3] -2.31% | viability [4] 104% | viability [5] 102% | inhibition [6] 0.93% | RAM network inhibition [7] -0.21%

Reference: PubChem BioAssay
